An excerpt weighted towards active compounds, which were near 1.4% of everything screened.
DDE Tn6 FP inh = inhibitors of Tn6 peptide binding to fibrin DD(E), primary screen, biochemical, fluorescence polarization, human fibrin, Tn6 probe. Fibrinogen beta chain (Homo sapiens), P02675. Fibrin DD(E) TRITC-Tn6 fluorescence polarization displacement. inhibition, % at 8.3 µM. hit rate 0.21% among 370,000;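 active = inhibition above a per-campaign cutoff: mean of compounds within control limits plus 3 SD, cut at about 15% in these data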;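 also: 0% = median of all compound wells on the plate and 100% = blocking peptide control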
Tn7 DDE FP = inhibitors of Tn7 peptide binding to fibrin DD(E), primary screen, biochemical, fluorescence polarization, human fibrin, Tn7 probe; Fibrinogen beta chain (Homo sapiens), P02675; FP displacement of FITC-Tn7 peptide from fibrin DD(E); 0% = median of compound wells per plate; inhibition, % at 8.3 µM; hit rate 0.13% among 370,000;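 active = inhibition above the mean of compounds falling within the control limits plus 3 SD of them, cut at about 14% in these data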;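 also: 0% = plate median of compound wells and 100% = 10 µM Aha-Tn7 peptide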
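Assay system: Human clot-derived fibrin DD(E) complex | Buffer or medium: Tris/NaCl/CaCl2 buffer, pH 7.8 | Repeats: One replicate per compound | Benchmarks: Aha-Tn7 high control | Measure: % inhibition scaled between sample-field median and high-control FP | Schedule: 10 min plus 3 h, room temperature | Signal: Fluorescence polarization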
DAGLB inhibitor = DAGLB lipase inhibitors, primary screen, biochemical, fluorescence, HTS; inhibition, % at 5.17 µM; hit rate 0.059% among 340,000; HEK293T DAGLB membrane lysate, EnzChek fluorogenic substrate; AID 504411, 2011; in the data active = inhibition above about 34%;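 also: 0% = enzyme with vehicle and 100% = wells lacking enzyme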
Target sequence (Q8NCG7 whole entry, looked up): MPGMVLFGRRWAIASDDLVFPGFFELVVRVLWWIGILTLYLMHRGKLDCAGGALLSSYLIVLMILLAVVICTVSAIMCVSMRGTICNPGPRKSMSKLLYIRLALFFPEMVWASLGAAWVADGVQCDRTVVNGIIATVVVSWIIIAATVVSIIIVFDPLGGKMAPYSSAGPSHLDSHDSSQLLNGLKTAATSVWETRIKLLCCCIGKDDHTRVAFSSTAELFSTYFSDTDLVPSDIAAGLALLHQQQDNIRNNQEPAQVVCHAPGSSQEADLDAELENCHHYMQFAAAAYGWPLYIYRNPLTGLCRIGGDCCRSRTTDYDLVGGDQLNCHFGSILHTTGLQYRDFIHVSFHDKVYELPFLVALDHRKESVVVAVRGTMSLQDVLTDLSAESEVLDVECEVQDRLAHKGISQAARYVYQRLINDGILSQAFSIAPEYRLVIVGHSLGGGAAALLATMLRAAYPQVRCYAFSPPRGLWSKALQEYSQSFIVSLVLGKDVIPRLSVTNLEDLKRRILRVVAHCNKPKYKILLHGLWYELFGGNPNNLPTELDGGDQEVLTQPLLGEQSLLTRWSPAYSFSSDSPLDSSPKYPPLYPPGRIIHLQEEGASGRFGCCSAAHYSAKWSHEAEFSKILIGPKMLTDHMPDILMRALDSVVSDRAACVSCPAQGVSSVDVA
MT1-MMP act inh = blockers of MT1-MMP proenzyme processing, primary screen, HT1080 RFP-PRO-GFP cells, GFP/RFP fluorescence | Matrix metalloproteinase-14 (Homo sapiens), P50281 | GFP/RFP ratio fluorescence, overnight; percent of plate control window, DMSO zero | GFP/RFP ratio change, % at 20 µM | hit rate 0.061% among 360,000 | AID 651647, 2012;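 active = GFP/RFP ratio change of at least 30% with cell ATP level not reduced by more than half and red fluorescence within 50% of control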
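Material – HT1080 RFP-PRO-GFP cells · Control set – DMSO wells and RFP-L50D-GFP cells · Incubation – overnight cell settling, then overnight compound exposure, 37 °C, 5% CO2 · Compound dosing – single-point 20 µM compound, 1% DMSO · Read-out – GFP/RFP fluorescence ratio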
H9c2 TAG inh = inhibitors of triacylglycerol accumulation, primary screen, cell-based, uHTS, fluorescence, H9c2; H9c2 cells, Nile Red lipid (TAG) fluorescence; cells loaded with 200 µM oleic acid; inhibition, % at 12.5 µM; hit rate 0.66% among 230,000;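 active = pattern-corrected inhibition of lipid staining of at least 50% with the nuclear-stain viability signal not falling by more than 50%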;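 also: 0% = DMSO wells and 100% = triacsin C control wells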
Cardio protect = cardioprotection against H2O2-induced cell death, primary screen, uHTS, H9c2 cells, ATPLite luminescence | AID 588492, 2011 | hit rate 0.63% among 360,000 | H9c2 cardiomyocytes, H2O2 injury protection, 2 h | protection from H2O2 cell death, % at 20 µM;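 active = compounds giving at least 50% protection of heart cells from peroxide-induced death in the single-dose screen, raw or plate-pattern-corrected value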;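 also: 0% = DMSO wells with peroxide and 100% = DMSO wells without peroxide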
TAG conf = triacylglycerol accumulation inhibitors, retest, confirmation, cell-based, single concentration, Nile Red fluorescence, H9c2 | shares compounds with H9c2 TAG inh | AID 651629, 2012 | H9c2 lipid accumulation; cells loaded with 200 µM oleic acid | inhibition, % at 12.5 µM | hit rate 71% among 990;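 active = mean inhibition across replicates of 40% or more; inactive = mean inhibition below 40%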;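 also: plate controls were DMSO only wells for no effect and Triacsin C treated wells for full effect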
An asterisk follows results filed as active; . = no result given.

SMILES | DDE Tn6 FP inh | Tn7 DDE FP | DAGLB inhibitor | MT1-MMP act inh | H9c2 TAG inh | Cardio protect | TAG conf
Cc1cc(C)nc(Sc2ncnc(N)c2[N+](=O)[O-])n1 | -4.2 | -0.6 | -5.0 | -2.4 | 61.3* | -16.1 | 36.9
C=CCOc1c(/C=N\NC(N)=O)cccc1OC | 8.5 | 7.9 | -3.6 | 1.6 | 0.8 | -1.2 | .
Cc1sc2nc(CSCC(=O)NC(C)(C)C)[nH]c(=O)c2c1C | 0.5 | 2.9 | -0.6 | -8.6 | 7.4 | 39.0 | .
CN1CCN(c2ccc(-c3csc(N4CCC(C(N)=O)CC4)n3)cc2)CC1 | -3.8 | 2.0 | . | . | . | . | .
CCCCc1ccc(N=N/C(C(=O)Nc2cc(OC)c(NC(C)=O)cc2OC)=C(/C)O)cc1 | 4.3 | 0.1 | 0.9 | 9.5 | 54.8* | -3.1 | 67.7*
Cc1ccc(-n2c(SCC(=O)Nc3ccc4cn[nH]c4c3)nnc2-c2ccccc2)cc1 | 5.6 | -5.3 | . | . | . | . | .
Cc1ccc2oc(=O)c3cc(C(=O)NCCCN4CCC(C)CC4)sc3c2c1 | 7.0 | 5.7 | . | . | . | . | .
C[C@@H]1CN([C@@H](C)CO)C(=O)c2cccc(NC(=O)Nc3ccc(F)cc3)c2O[C@@H]1CN(C)Cc1ccc(Oc2ccccc2)cc1 | 0.7 | 4.9 | 0.8 | -5.2 | 72.8* | -5.4 | 80.7*
CC(NCc1ccco1)C(=O)N1CCCC1 (centres undefined) | -1.1 | 2.6 | . | . | . | . | .
COc1ccc(/C=N/NC(=O)CCc2c(C)n[nH]c2C)cc1OC | -2.1 | 2.3 | -0.7 | -0.6 | 4.2 | 5.2 | .
CCNC(=O)N1CCN(c2ccc(N3CCN(C(=O)NCC)[C@@H](C)C3)c(C)c2)[C@H](C)C1 | -3.6 | 7.7 | . | . | . | . | .
CC[C@H](CCCc1ccc(F)cc1)CN(Cc1ccc(OC)cc1)S(=O)(=O)c1ccc(C)cc1 | -4.1 | -1.1 | . | . | . | . | .
O=c1cc(-c2ccc(O)cc2)oc2ccccc12 | -6.8 | 1.7 | -2.5 | 1.7 | . | 22.2 | .
Cc1cc(NC(=O)Cc2ccccc2)nc2c1c(=O)oc1ccccc12 | 0.7 | 4.7 | 2.0 | 0.9 | -48.9 | -1.0 | .
CCCSc1ccc2nc(NC(=O)OC)[nH]c2c1 | 7.3 | 7.4 | 1.5 | 15.2 | 58.0* | -16.6 | 59.8*
C[C@H]1CN([C@@H](C)CO)C(=O)c2cc(NC(=O)Nc3cccc4ccccc34)ccc2O[C@@H]1CN(C)Cc1ccc(-c2ccccc2)cc1 | -10.0 | 1.4 | 1.2 | 8.1 | 71.6* | -11.2 | 70.5*
CC(C)N1CSC(=S)N(Cc2ccccc2)C1 | -1.9 | -4.5 | -2.2 | -8.0 | 68.9* | -8.6 | 48.5*
CC(C)c1ccc(Nc2ncc3c(n2)CCN(C(=O)Nc2ccc(F)c(Cl)c2)C3)cc1 | -12.3 | 3.2 | . | -1.6 | 86.8* | -7.4 | 87.8*
Nc1c(C(=O)N2CCOCC2)cnn1Cc1ccccc1 | 0.0 | 6.2 | . | . | . | . | .
Cc1cc(=O)oc2cc(NC(=O)c3cccc(Br)c3)ccc12 | 0.6 | 5.6 | 1.6 | -2.3 | 68.9* | 1.7 | 52.4*
O=C(CNC(=O)C1COc2ccccc2O1)N/N=C\c1ccccc1Cl (centres undefined) | 1.5 | -0.7 | -1.3 | 1.9 | . | -8.4 | .
N#Cc1cccc(C(=O)N2CCC(Oc3cccnc3)CC2)c1 | -3.6 | -3.2 | . | . | . | . | .
COc1ccc(S[C@]2(C(=O)N3CCCC3)CC(=O)N(P(=O)(OC)OC)[C@@H]2c2ccc(OC)cc2)cc1 | -2.1 | 0.0 | . | . | . | . | .
O=C1CC(c2ccc(O)c(O)c2)Oc2c1ccc(O)c2O (centres undefined) | 0.7 | 3.2 | -3.9 | -6.6 | . | 3.0 | .

Assay outcomes from PubChem BioAssay.
